Results of several laboratories.
Lines come from different studies, so protocols differ.

| Compound | assay | test system | setting | Tmax [min] |
| --- | --- | --- | --- | --- |
| CCCc1c(C2CCCCN2CCN2CCOCC2)[nH]c2cc(OC(F)(F)F)ccc12 (centres unmarked) |  | male mouse, plasma | oral, 30 mg/kg | 60 |
| O=C(c1cc2cc(F)ccc2[nH]1)c1c[nH]c2c(F)cccc12 |  | female mouse, plasma | intraperitoneal, 6 mg/kg | ~15 |
| CNC(=O)c1cc(Oc2ccc(NC(=O)Nc3ccc(Cl)c(C(F)(F)F)c3)c(F)c2)cc[n+]1[O-] |  | mouse, plasma | oral, 10 mg/kg, single dose | 324 |
| COc1cc(OC)c2nccc(N3CCc4c(cc(Cn5ccnc5)cc4-c4cn(C)nc4C(F)(F)F)C3=O)c2c1 |  | male CD-1 mouse, plasma | oral, 50 mg/kg | 42 |
| CC(C)c1cnn2c(NCc3ccccc3)cc(NC[C@H]3CCNC[C@@H]3O)nc12 |  | female nude mouse, tumour | oral, 100 mg/kg, tumour-bearing | 360 |
| COc1ccc(C(O)COc2ccc(-c3csc(-c4ccc(OCC(O)c5ccc(OC)c(OC)c5)cc4)n3)cc2)cc1OC (centres unmarked) |  | C57BL/6 mouse, plasma | oral, 30 mg/kg | 60 |
| CC(C)(C)c1ccc(O)c(CN(Cc2cc(C(C)(C)C)ccc2O)C2CCC(NC(N)=O)CC2)c1 (centres unmarked) |  | male C57BL/6 mouse, plasma | intraperitoneal, 10 mg/kg, single dose | 15 |
| NC[C@@H]1O[C@H](O[C@H]2[C@@H](O)[C@H](O[C@@H]3[C@@H](O)[C@H](N)C[C@H](N)[C@H]3O[C@H]3O[C@H](CO)[C@@H](O)[C@H](O)[C@H]3N)O[C@@H]2CO)[C@H](N)[C@@H](O)[C@@H]1O |  | male BALB/c mouse, plasma | oral, 500 mg/kg | 60 |
| COc1ccc(C[C@@H](C(=O)NO)n2cc(CNS(=O)(=O)c3ccc(-c4ccccc4)s3)nn2)cc1 |  | female CD-1 mouse, plasma | intraperitoneal, 50 mg/kg | 20 |
| COc1ccc2c3c1O[C@H]1C[C@@H](OC(=O)c4ccccc4)C=C[C@@]31CCN(C)C2 |  | mouse, brain | intravenous, 3 mg/kg | 3 |
| CC=Cc1ccc(O)c(OC)c1 |  | mouse, plasma | intranasal, 100 mg/kg | 5 |
| CCc1ccc(Cc2cc([C@@H]3O[C@H](CO)[C@@H](O)[C@H](O)[C@H]3O)cc3c2CCC3)cc1 |  | male C57BL/6 mouse, plasma | oral, 0.3 mg/kg | 30 |
| Cc1cc(NC(=O)c2cccc3cc(-c4cccc5[nH]nc(N)c45)ccc23)ccc1F |  | male CD-1 mouse, plasma | oral, 10 mg/kg | 60 |
| CNC(=O)c1cc(OC)cc2c(N3CCc4c(cc(Cn5ccnc5)cc4-c4cn(C)nc4C(F)(F)F)C3=O)ccnc12 |  | male CD-1 mouse, plasma | oral, 50 mg/kg | 48 |
| CNC(=O)[C@H](Cc1c[nH]cn1)NC(=O)CN(CCCc1ccccc1)CC(=O)O |  | male C57BL/6 mouse, plasma | intraperitoneal, 30 mg/kg | 10 |
| C=CC(=O)N1CC2CC(n3nc(-c4ccc(C(=O)Nc5ccccn5)cc4)c4c(N)ncnc43)CC2C1 (centres unmarked) |  | SCID mouse, plasma | oral, 5 mg/kg | 60 |
| Cc1c(-c2cc3ccccc3n2Cc2ccc(F)cc2)nc2cc(C(=O)N3CCC[C@@H](N)C3)ccn12 |  | male BALB/c mouse, plasma | oral, 10 mg/kg | 30 |
| CS(=O)(=O)CCNCc1ccc(-c2ccc3ncnc(Nc4ccc(OCc5cccc(F)c5)c(Cl)c4)c3c2)o1 |  | nude mouse, plasma | oral, 100 mg/kg, single dose | 120 |
| COc1nc(-c2cc(C)c(N[C@@H](C)c3cc(F)cc(F)c3)nn2)ccc1-n1cnc(C)c1 |  | male CD-1 mouse, plasma | oral, 5 mg/kg, single dose | 60 |
| CC(C)(C)c1cc(NC(=O)Nc2ccc(Oc3ccnc4[nH]c(=O)cnc34)cc2F)n(-c2ccccc2)n1 |  | BALB/c mouse, plasma | oral, 10 mg/kg | 30 |
| Cc1ncsc1-c1ccc(CNC(=O)[C@@H]2C[C@@H](O)CN2C(=O)[C@@H](NC(=O)CCCCCCCCCCCC(=O)NCCCCC#Cc2cccc(-c3nn(-c4nc(C(=O)O)cs4)c(CC4CC4)c3Cc3ccc(S(N)(=O)=O)cc3)c2)C(C)(C)C)cc1 |  | male Swiss mouse, plasma | intraperitoneal, 5 mg/kg, single dose | 480 |
| Cc1ccc2cncc(N3CCc4c(cc(Cn5ccnc5)cc4-c4cn(C)nc4C(F)(F)F)C3=O)c2c1 |  | male CD-1 mouse, plasma | oral, 50 mg/kg | 78 |
| OC[C@H]1O[C@@H](c2ccc(Cl)c(Cc3ccc(O[C@H]4CCOC4)cc3)c2)[C@H](O)[C@@H](O)[C@@H]1O |  | CD-1 mouse, plasma | oral, 10 mg/kg | 15 |
| CCc1cc(OC)c2nccc(N3CCc4c(cc(Cn5ccnc5)cc4-c4cn(C)nc4C(F)(F)F)C3=O)c2c1 |  | male CD-1 mouse, plasma | oral, 150 mg/kg | 30 |
| Cc1ccc(NC(=O)c2ccc(CN3CCN(C)CC3)cc2)cc1Nc1nccc(-c2cncc(-c3oncc3C)c2)n1 |  | male C57BL/6 mouse, brain | oral, 100 mg/kg/day | 120 |
| COc1nc(-c2cc(C)c(N[C@@H](C)c3c(F)cc(F)cc3F)nn2)ccc1-n1cnc(C)c1 |  | male CD-1 mouse, plasma | intravenous, 1 mg/kg, single dose | 4.98 |
| COc1cc(/C=C/C(=O)CC(=O)/C=C/c2ccc(O)c(OC)c2)ccc1O | HPLC | Swiss mouse, plasma | oral, 2 g/kg | 120 |
| Cc1cc(Nc2ccc(S(F)(F)(F)(F)F)cc2)n2ccnc2n1 |  | male Swiss mouse, plasma | oral, 100 mg/kg, single dose | 30 |
| CN1CCC[C@H](CN2c3ccccc3Sc3ccccc32)C1.Cl |  | mouse, plasma | oral, 64 mg/kg, single dose | 120 |
